# Measurements: article PMC6831891 (Molecular Therapy. Nucleic Acids, 2019)
# How the values were obtained:
# [1] = tested on: S. pyogenes strain 591 (M49); assay: G. mellonella infection model; assay type: in vivo, Galleria mellonella
# In short: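 Wax moth larvae (150–200 mg) injected into the hemocoel, between the last two pro-leg pairs, with 1–3 × 10^6 CFU/larva. Inoculum was grown overnight in THY, washed twice and resuspended in 0.9% NaCl. Test compound (4 nmol/larva) injected 30 min post-infection; 0.9% NaCl served as mock. Survival recorded daily over 7 days.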
# [2] = tested on: S. pyogenes M49 strain 591; assay: Bacterial kill assay; assay type: cell-based, Streptococcus pyogenes; details: for Reduction of CFU per milliliter: concentration range 1 to 10 μM, n = 3; for Reduction of CFU per milliliter / Clearance six hours following treatment / Reduction of bacterial counts by scPNA / Reduction of bacterial counts by scPNAs in kill assay: 6 h; for Clearance six hours following treatment: 5 μM or 10 μM; for log CFU reduction: six hours following treatment; for Reduction of bacterial counts by scPNA: 10 μM scPNA, n = 5; for Reduction of bacterial counts by scPNAs in kill assay: up to 5 μM scPNA
# In short: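 S. pyogenes overnight cultures diluted in PBS/BHI (7/2) to about 2 × 10^5 CFU/mL. Test compound added to 1–10 μM final, with water as mock. Incubated 6 h at 37°C while rotating at 7 rpm. Dilutions plated on THY agar, and CFU counted after overnight growth at 37°C under 5% CO2/20% O2. Initial screen used two biological replicates; later experiments used at least three.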
# [3] = tested on: S. pyogenes M1 strain AP1; assay: Bacterial kill assay, strain AP1; assay type: cell-based, Streptococcus pyogenes; details: 6 h (data not shown; Figure 3B cited)
# In short: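 Overnight THY cultures (37°C, 5% CO2/20% O2) diluted in PBS/BHI (7/2) to about 2 × 10^5 CFU/mL. About 10^5 CFU were exposed to CPP-PNA conjugates at 1–10 μM final, with 5 μM used in the isolate comparison; water was the mock. Incubation 6 h at 37°C, rotating at 7 rpm. Viable counts came from plating dilutions on THY agar, compared with the untreated control.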
# gyrA mRNA = assay type: cell-based, Streptococcus pyogenes; details: 2 μM CPP-PNA, 6 h, 10^7 CFU/mL in THY; normalised to 5S RNA gene, 2^-ΔΔct; n = 3
compound,measurement,setting,value
"C[C@H]1COc2c(N3CCN(C)CC3)c(F)cc3c(=O)c(C(=O)O)cn1c23 [levofloxacin, reference compound]",Survival of infected larvae,"[1]; 1 μg levofloxacin alone, untreated infected larvae 20%, n = 30 larvae per group",46%
Dansyl-G-C-ELALE LALEALEAALELA [ELA-anti-gyrA PNA],Reduction of CFU per milliliter,[2],no reduction
KKKKKKKK [K8-anti-gyrA PNA],Clearance six hours following treatment,[2],no clearance was achieved
same,log CFU reduction,[2]; 5 μM,three
same,log CFU reduction,[2]; 10 μM,four
same,Antimicrobial effect in AP1,[3],did not show any antimicrobial effect
same,gyrA mRNA level relative to mock-treated bacteria,gyrA mRNA,60%
KKKKKKKK [K8-anti-gyrA scPNA],Reduction of bacterial counts by scPNA,[2],significant reduction
same,Reduction of bacterial counts by scPNAs in kill assay,[2],did not lead to the reduction of bacterial counts
LLIILRRRIRKQAHAHSK [mVE-cadherin-anti-gyrA PNA],Reduction of CFU per milliliter,[2],no reduction
RQIKIWFQNRRMKWKK [Ant-anti-gyrA PNA],Reduction of CFU per milliliter,[2],no reduction
RXRRXRRXRRXRXB [(RXR)4XB-anti-gyrA PNA],Clearance six hours following treatment,[2],no clearance was achieved
same,log CFU reduction,[2]; 5 μM,three
same,log CFU reduction,[2]; 10 μM,four
same,gyrA mRNA level relative to mock-treated bacteria,gyrA mRNA,56%
same,Effect on larvae survival relative to the other active conjugates,"[1]; 4 nmol/larva, 7 days",lower compared with the other conjugates
RXRRXRRXRRXRXB [(RXR)4XB-anti-gyrA scPNA],Reduction of bacterial counts by scPNA,[2],significant reduction
same,Reduction of bacterial counts by scPNAs in kill assay,[2],did not lead to the reduction of bacterial counts
